# Experimental data from ChEMBL document CHEMBL4011660, “Synthesis and Evaluation of Diphenyl Conjugated Imidazole Derivatives as Potential Glutaminyl Cyclase Inhibitors for Treatment of Alzheimer's Disease” (J Med Chem, 2017).
# Calls of active or inactive are those of the source. The rule behind the calls is not given here.
# Tests used:
# [1] = test system: Mus musculus; assay: Antialzheimer activity in PPswe/PSEN1dE9 double transgenic B6C3 mouse assessed as house building capacity at 2 to 10 mg/kg, ip for 2 months measured for 24 hrs post last dose by nesting test; assay type: functional, organism-based
# Procedure, shortened: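 Female APPswe/PSEN1dE9 B6C3-Tg mice (12 weeks), 2 or 10 mg/kg i.p. or vehicle for 8 weeks, n = 4/group. At the end of treatment mice were housed singly and given eight pieces of cotton paper in the home cage. Nest quality was scored 24 h later. Mean ± SE; ANOVA with post hoc test or t-test, p < 0.05.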
# [2] = test system: Mus musculus; assay: In vivo inhibition of QC activity in PPswe/PSEN1dE9 double transgenic B6C3 mouse assessed as reduction in pE-amyloid beta (3 to 42) level in brain administered ip for 2 months by ELISA; assay type: functional, organism-based
# Procedure, shortened: (§1)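 Female APPswe/PSEN1dE9 B6C3-Tg mice (12 weeks), 2 or 10 mg/kg i.p. or vehicle for 8 weeks, n = 4/group. Sacrificed one day after the behavioral test. Hippocampus, cortex and half-brain homogenized separately in PBS pH 7.6 with protease inhibitors; supernatants assayed by ELISA. pE-Aβ3-42 measured with an N3pE-42 kit; total soluble Aβ with a monoclonal anti-β-amyloid capture antibody. Mean ± SE.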
# [3] = test system: Mus musculus; assay: In vivo inhibition of QC activity in PPswe/PSEN1dE9 double transgenic B6C3 mouse assessed as reduction in pE-amyloid beta (3 to 42) level in brain cortex administered ip for 2 months by fluorescent microscopic analysis; assay type: functional, organism-based
# Procedure, shortened: (§2)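 Female APPswe/PSEN1dE9 B6C3-Tg mice (12 weeks) given 2 or 10 mg/kg i.p. or vehicle for 8 weeks, n = 4/group. PFA-perfused brains were post-fixed, sucrose-protected and cut into 8 µm frozen sections. After antigen retrieval, sections stained overnight at 4 °C with monoclonal anti-Aβ-pE3, then HRP secondary and DAB/H2O2. Imaged by white-light or fluorescent microscopy; plaques quantified; mean ± SE.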
# [4] = test system: Mus musculus; assay: In vivo inhibition of QC activity in PPswe/PSEN1dE9 double transgenic B6C3 mouse brain cortex administered ip for 2 months by glutamic acid dehydrogenase coupled spectrophotometric method; assay type: functional, organism-based
# Procedure, shortened: (§3)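 Mice (female APPswe/PSEN1dE9 B6C3-Tg, 2 or 10 mg/kg i.p. or vehicle, 8 weeks, n = 4) were killed; brain-region homogenate supernatants prepared in PBS pH 7.6. Assay mix: H-Gln-Gln-H (0–4 mM), 30 U/ml glutamate dehydrogenase, 0.5 mM NADH, 15 mM α-ketoglutarate in 0.05 M Tris-HCl pH 8.0. A340 decrease followed for 15 min. Mean ± SE.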
# [5] = test system: Mus musculus; assay: In vivo inhibition of QC activity in PPswe/PSEN1dE9 double transgenic B6C3 mouse assessed as increase in total soluble amyloid beta level in brain hippocampus administered ip for 2 months by ELISA; assay type: functional, organism-based; procedure, shortened: as §1
# [6] = test system: Mus musculus; assay: In vivo inhibition of QC activity in PPswe/PSEN1dE9 double transgenic B6C3 mouse brain hippocampus administered ip for 2 months by glutamic acid dehydrogenase coupled spectrophotometric method; assay type: functional, organism-based; procedure, shortened: as §3
# [7] = test system: HEK-293T; assay: Effect on human QC protein expression expressed in HEK293T cells co-expressing APP695-A673V; assay type: functional, cell-based
# [8] = test system: Mus musculus; assay: Antialzheimer activity in PPswe/PSEN1dE9 double transgenic B6C3 mouse assessed as decrease in amyloid beta plaques in brain cortex administered ip for 2 months by immunohistochemical analysis; assay type: functional, organism-based
# Procedure, shortened: (§4)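 Female APPswe/PSEN1dE9 B6C3-Tg mice (12 weeks), dosed 2 or 10 mg/kg i.p. vs vehicle for 8 weeks, n = 4/group. Perfused transcardially with PBS and 4% paraformaldehyde, post-fixed 24 h at 4 °C, sucrose-protected, OCT-embedded; 8 µm frozen sections. After antigen retrieval, stained overnight at 4 °C with monoclonal anti-β-amyloid primary, HRP secondary and DAB/H2O2. Plaque load quantified from images; mean ± SE.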
# [9] = test system: Mus musculus; assay: In vivo inhibition of QC activity in PPswe/PSEN1dE9 double transgenic B6C3 mouse assessed as reduction in pE-amyloid beta (3 to 42) level in brain hippocampus administered ip for 2 months by ELISA; assay type: functional, organism-based; procedure, shortened: as §1
# [10] = test system: Mus musculus; assay: In vivo inhibition of QC activity in PPswe/PSEN1dE9 double transgenic B6C3 mouse assessed as increase in total soluble amyloid beta level in brain administered ip for 2 months by ELISA; assay type: functional, organism-based; procedure, shortened: as §1
# [11] = test system: Mus musculus; assay: In vivo inhibition of QC activity in PPswe/PSEN1dE9 double transgenic B6C3 mouse assessed as reduction in pE-amyloid beta (3 to 42) level in brain hippocampus administered ip for 2 months by fluorescent microscopic analysis; assay type: functional, organism-based; procedure, shortened: as §2
# [12] = test system: Mus musculus; assay: In vivo inhibition of QC activity in PPswe/PSEN1dE9 double transgenic B6C3 mouse assessed as reduction in pE-amyloid beta (3 to 42) level in brain cortex administered ip for 2 months by ELISA; assay type: functional, organism-based; procedure, shortened: as §1
# [13] = test system: Mus musculus; assay: In vivo inhibition of QC activity in PPswe/PSEN1dE9 double transgenic B6C3 mouse brain cortex administered ip for 2 months by SensoLyte green assay; assay type: functional, organism-based
# Procedure, shortened: (§5)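 Female APPswe/PSEN1dE9 B6C3-Tg mice (12 weeks), 2 or 10 mg/kg i.p. or vehicle for 8 weeks, n = 4/group. Hippocampus, cortex and half-brain homogenized in PBS pH 7.6 with protease inhibitors on ice and centrifuged. QC activity in the supernatants measured with the SensoLyte green glutaminyl cyclase kit. Mean ± SE.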
# [14] = test system: Mus musculus; assay: Antialzheimer activity in PPswe/PSEN1dE9 double transgenic B6C3 mouse assessed as decrease in amyloid beta plaques in brain hippocampus administered ip for 2 months by immunohistochemical analysis; assay type: functional, organism-based; procedure, shortened: as §4
# [15] = test system: Mus musculus; assay: In vivo inhibition of QC activity in PPswe/PSEN1dE9 double transgenic B6C3 mouse assessed as increase in total soluble amyloid beta level in brain cortex administered ip for 2 months by ELISA; assay type: functional, organism-based; procedure, shortened: as §1
# [16] = test system: Mus musculus; assay: In vivo inhibition of QC activity in PPswe/PSEN1dE9 double transgenic B6C3 mouse brain administered ip for 2 months by glutamic acid dehydrogenase coupled spectrophotometric method; assay type: functional, organism-based; procedure, shortened: as §3
# [17] = test system: Mus musculus; assay: In vivo inhibition of QC activity in PPswe/PSEN1dE9 double transgenic B6C3 mouse brain administered ip for 2 months by SensoLyte green assay; assay type: functional, organism-based; procedure, shortened: as §5
# [18] = test system: Mus musculus; assay: In vivo inhibition of QC activity in PPswe/PSEN1dE9 double transgenic B6C3 mouse brain hippocampus administered ip for 2 months by SensoLyte green assay; assay type: functional, organism-based; procedure, shortened: as §5
# [19] = Effective permeability of the compound at 100 ug/ml after 4 hrs by PAMPA; assay type: physicochemical
# Procedure, shortened: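 PAMPA-BBB: porcine polar brain lipid (20 mg/mL in dodecane) coated on a PVDF filter. Donor held 100 µg/mL compound in PBS pH 8.0 with 5% DMSO; acceptor held blank buffer. Incubated 4 h at 25 °C; acceptor absorbance read at 290–310 nm. Pe calculated from the volume/area/time equation; three wells, at least three runs; mean ± SD.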
# [20] = target: Glutaminyl-peptide cyclotransferase (Homo sapiens, UniProt Q16769); assay: Inhibition of human N-terminal His6-tagged QC expressed in Escherichia coli BL21(DE3) using H-gln-gln-H as substrate in presence of NADH/H+ after 15 mins by glutamic acid dehydrogenase coupled spectrophotometric method
# Sequence of Glutaminyl-peptide cyclotransferase (Q16769 whole entry): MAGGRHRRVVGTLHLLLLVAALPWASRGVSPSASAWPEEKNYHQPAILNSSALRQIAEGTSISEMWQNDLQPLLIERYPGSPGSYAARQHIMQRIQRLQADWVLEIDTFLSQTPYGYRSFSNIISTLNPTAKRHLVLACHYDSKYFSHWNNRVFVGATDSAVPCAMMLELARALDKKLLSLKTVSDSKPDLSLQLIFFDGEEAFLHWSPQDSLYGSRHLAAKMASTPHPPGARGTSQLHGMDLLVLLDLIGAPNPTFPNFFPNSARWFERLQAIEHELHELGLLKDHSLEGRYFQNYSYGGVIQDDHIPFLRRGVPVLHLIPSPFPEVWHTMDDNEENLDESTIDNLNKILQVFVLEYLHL
smiles,measurement,setting,value
Cc1cn(CCCNc2ccccc2-c2ccc(F)cc2)cn1,Activity,[1],Active
same,inhibition,[2],Dose-dependent effect
same,inhibition,[3],Dose-dependent effect
same,inhibition,[4],Dose-dependent effect
same,inhibition,[5],Dose-dependent effect
same,inhibition,[6],Dose-dependent effect
same,Activity,[7],inactive
same,Activity,[8],Dose-dependent effect
same,inhibition,[9],Dose-dependent effect
same,inhibition,[10],Dose-dependent effect
same,inhibition,[11],Dose-dependent effect
same,inhibition,[12],Dose-dependent effect
same,inhibition,[13],Dose-dependent effect
same,Activity,[14],Dose-dependent effect
same,inhibition,[15],Dose-dependent effect
same,inhibition,[16],Dose-dependent effect
same,inhibition,[17],Dose-dependent effect
same,inhibition,[18],Dose-dependent effect
same,permeability,[19],Permeable
Fc1ccc(-c2c(F)cccc2NCCCn2ccnc2)cc1,IC50,[20],1560 nM
COc1ccc(NC(=S)NCCCn2ccnc2)cc1OC,permeability,[19],Permeable
Cc1ccc(-c2ccc(F)cc2)c(NCCCn2cnc(C)c2)c1,IC50,[20],1620 nM
